Data set [1] is described as follows: Toxicity in RBC assessed as hemolysis. The note with it: erythrocyte. The class given is cell-based.
Another data set has as its system Bacillus subtilis. In words: Antibacterial activity against Bacillus subtilis ATCC 530 after 24 hrs by MTT assay. It is filed as functional. The note with it: ATCC 530, 24 h. In outline: (§1)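 Seeded broth in nutrient broth from 24 h bacterial cultures on nutrient agar at 37 °C. Suspension adjusted with sterile saline to 1 × 10⁴–10⁵ CFU. Compounds and reference drugs twofold serially diluted to 100, 50, 25, 12.5, 6.25 … µg/mL. MIC determined by MTT method.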
Background: Tetrazolium dyes change colour on reduction, which living cells bring about.

The next data set has as its system Pseudomonas aeruginosa. The experiment in a line: Antibacterial activity against Pseudomonas aeruginosa ATCC 27853 after 24 hrs by MTT assay. It is filed as functional. The note with it: ATCC 27853, 24 h. The method, boiled down:
as §1

A further data set has as its system Staphylococcus aureus. The experiment in a line: Antibacterial activity against Staphylococcus aureus ATCC 25923 after 24 hrs by MTT assay. It is filed as functional. The note with it: ATCC 25923, 24 h. The method, boiled down:
as §1

A short description of data set [2]: inhibition of Escherichia coli FabH expressed in Escherichia coli BL21 (DE3) cells assessed as [3H]acetyl-CoA after 5 mins by liquid scintillation counting. The note with it: in the assay text read “after 25 mins” for “after 5 mins”. The method, boiled down: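 His-tagged E. coli FabH was expressed in kanamycin-selected culture in LB at 37 °C, induced with 0.5 mM IPTG for 4 h, then Ni–NTA purified. Reactions were run in 20 mM sodium phosphate, pH 7.0, with holo-ACP. They were stopped with ice-cold 50% TCA, the protein was pelleted, and ³H incorporation into product was read by liquid scintillation. Inhibitors were added from DMSO stock, final DMSO ≤2%.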

A further data set has as its system Escherichia coli. The experiment in a line: Antibacterial activity against Escherichia coli ATCC 25922/35128 after 24 hrs by MTT assay. The class given is functional. The note with it: ATCC 25922/35128, 24 h. The method, boiled down:
as §1

The nature of data set [3]: inhibition of Escherichia coli FabH expressed in Escherichia coli BL21 (DE3) cells assessed as [3H]acetyl-CoA after 25 mins by liquid scintillation counting.

In general, MIC refers to the lowest concentration found to suppress growth. Low readings indicate a more susceptible organism, high ones a less susceptible organism. The term pIC50 denotes the negative decadic logarithm of the IC50, by convention in mol/L.

pIC50: −log10 of the molar value. Converted amounts (≈) assume the structure as drawn.

Take `Cc1ncc([N+](=O)[O-])n1Cc1nnc(-c2ccc(F)cc2)o1`: in data set [1], the LC30 is more than 10000 µg/mL. Further, the MIC in the data set on Bacillus subtilis was determined as 12.5 µg/mL (≈ 41.2 µM); in the data set with Pseudomonas aeruginosa, 25 µg/mL (≈ 82.4 µM); in the data set with Staphylococcus aureus, 25 µg/mL (≈ 82.4 µM); against Escherichia coli, 12.5 µg/mL (≈ 41.2 µM). In addition, the pIC50 in data set [2] is 4.73.

Regarding `Cc1ncc([N+](=O)[O-])n1Cc1nnc(-c2ccc(Cl)cc2)o1`, in data set [1], the LC30 was more than 10000 µg/mL. Further, the MIC amounted to 12.5 µg/mL (≈ 39.1 µM) against Bacillus subtilis, 12.5 µg/mL (≈ 39.1 µM) against Pseudomonas aeruginosa, 25 µg/mL (≈ 78.2 µM) with Staphylococcus aureus and 12.5 µg/mL (≈ 39.1 µM) with Escherichia coli. Moreover, in data set [2], the pIC50 is 4.55.

Take `Cc1ncc([N+](=O)[O-])n1Cc1nnc(-c2ccc(Br)cc2)o1`: the LC30 in data set [1] was more than 10000 µg/mL. Also, the MIC was 12.5 µg/mL (≈ 34.3 µM) with Bacillus subtilis, 25 µg/mL (≈ 68.7 µM) against Pseudomonas aeruginosa, 50 µg/mL (≈ 137 µM) in the data set with Staphylococcus aureus and 25 µg/mL (≈ 68.7 µM) in the data set with Escherichia coli. The pIC50 in data set [2] was 4.36.

On to `Cc1ncc([N+](=O)[O-])n1Cc1nnc(-c2cccc(F)c2)o1`, for which the MIC with Bacillus subtilis, in the data set on Pseudomonas aeruginosa, in the data set on Staphylococcus aureus and with Escherichia coli was more than 100 µg/mL each time.

For `Cc1ncc([N+](=O)[O-])n1Cc1nnc(-c2cccc(Br)c2)o1`, the LC30 in data set [1] was more than 10000 µg/mL. Besides, the MIC in the data set with Bacillus subtilis was determined as 6.25 µg/mL (≈ 17.2 µM); against Pseudomonas aeruginosa, 25 µg/mL (≈ 68.7 µM); against Staphylococcus aureus it was 25 µg/mL (≈ 68.7 µM); in the data set with Escherichia coli it was 6.25 µg/mL (≈ 17.2 µM). The pIC50 in data set [2] is 4.77.

Regarding `Cc1ncc([N+](=O)[O-])n1Cc1nnc(-c2ccc([N+](=O)[O-])cc2)o1`, the pIC50 in data set [3] is 4.39. Moreover, the LC30 in data set [1] is more than 10000 µg/mL. In addition, the minimal inhibitory concentration (MIC) is 25 µg/mL (≈ 75.7 µM) against Bacillus subtilis, 12.5 µg/mL (≈ 37.8 µM) against Pseudomonas aeruginosa, 25 µg/mL (≈ 75.7 µM) in the data set with Staphylococcus aureus and 12.5 µg/mL (≈ 37.8 µM) in the data set on Escherichia coli.

On to `COc1cccc(-c2nnc(Cn3c([N+](=O)[O-])cnc3C)o2)c1`, for which, in data set [1], the LC30 was more than 10000 µg/mL. Moreover, the MIC with Bacillus subtilis stood at 6.25 µg/mL (≈ 19.8 µM); against Pseudomonas aeruginosa, 12.5 µg/mL (≈ 39.6 µM); against Staphylococcus aureus, 12.5 µg/mL (≈ 39.6 µM); against Escherichia coli, 12.5 µg/mL (≈ 39.6 µM). The pIC50 in data set [2] is 5.03.

Regarding `COc1ccccc1-c1nnc(Cn2c([N+](=O)[O-])cnc2C)o1`, in data set [1], the LC30 is more than 10000 µg/mL. Also, the MIC came to 1.56 µg/mL (≈ 4.95 µM) in the data set on Bacillus subtilis, 1.56 µg/mL (≈ 4.95 µM) in the data set with Pseudomonas aeruginosa, 3.13 µg/mL (≈ 9.93 µM) in the data set on Staphylococcus aureus and 1.56 µg/mL (≈ 4.95 µM) in the data set with Escherichia coli. The negative logarithm of the IC50 (pIC50) in data set [2] is 5.37.

As to `Cc1ccccc1-c1nnc(Cn2c([N+](=O)[O-])cnc2C)o1`, the pIC50 in data set [3] is 5.29. Besides, in data set [1], the LC30 is more than 10000 µg/mL. Moreover, the MIC worked out at 1.56 µg/mL (≈ 5.21 µM) in the data set on Bacillus subtilis, 3.13 µg/mL (≈ 10.5 µM) in the data set with Pseudomonas aeruginosa, 6.25 µg/mL (≈ 20.9 µM) with Staphylococcus aureus and 1.56 µg/mL (≈ 5.21 µM) in the data set on Escherichia coli.

For the compound `Cc1ncc([N+](=O)[O-])n1Cc1nnc(Cc2ccc(F)cc2)o1`, the MIC against Bacillus subtilis turned out to be 50 µg/mL (≈ 158 µM); in the data set with Pseudomonas aeruginosa, 12.5 µg/mL (≈ 39.4 µM); in the data set with Staphylococcus aureus, 25 µg/mL (≈ 78.8 µM); with Escherichia coli, 25 µg/mL (≈ 78.8 µM).

Regarding `Cc1ncc([N+](=O)[O-])n1Cc1nnc(Cc2ccc(Cl)cc2)o1`, the minimal inhibitory concentration (MIC) was 50 µg/mL (≈ 150 µM) with Bacillus subtilis, 12.5 µg/mL (≈ 37.5 µM) in the data set with Pseudomonas aeruginosa, 25 µg/mL (≈ 74.9 µM) in the data set with Staphylococcus aureus and 50 µg/mL (≈ 150 µM) with Escherichia coli.

Consider `Cc1ncc([N+](=O)[O-])n1Cc1nnc(Cc2ccc(Br)cc2)o1`, for which the MIC against Bacillus subtilis is 50 µg/mL (≈ 132 µM); against Pseudomonas aeruginosa, 25 µg/mL (≈ 66.1 µM); in the data set with Staphylococcus aureus, 50 µg/mL (≈ 132 µM); in the data set with Escherichia coli it was 50 µg/mL (≈ 132 µM).

In the case of `Cc1ncc([N+](=O)[O-])n1Cc1nnc(Cc2cccc(F)c2)o1`, the MIC in the data set with Bacillus subtilis, with Pseudomonas aeruginosa, with Staphylococcus aureus and against Escherichia coli was more than 100 µg/mL in each case.

As to `Cc1ncc([N+](=O)[O-])n1Cc1nnc(Cc2cccc(Br)c2)o1`, the minimum inhibitory concentration (MIC) with Bacillus subtilis was 25 µg/mL (≈ 66.1 µM); with Pseudomonas aeruginosa it was 6.25 µg/mL (≈ 16.5 µM); in the data set on Staphylococcus aureus, 50 µg/mL (≈ 132 µM); against Escherichia coli, 25 µg/mL (≈ 66.1 µM).

For `Cc1ncc([N+](=O)[O-])n1Cc1nnc(Cc2ccc([N+](=O)[O-])cc2)o1`, the MIC in the data set on Bacillus subtilis came out at 25 µg/mL (≈ 72.6 µM); against Pseudomonas aeruginosa it was 25 µg/mL (≈ 72.6 µM); in the data set with Staphylococcus aureus, 50 µg/mL (≈ 145 µM); in the data set with Escherichia coli it was 25 µg/mL (≈ 72.6 µM).

In the case of `COc1cccc(Cc2nnc(Cn3c([N+](=O)[O-])cnc3C)o2)c1`, the MIC against Bacillus subtilis stood at 25 µg/mL (≈ 75.9 µM); with Pseudomonas aeruginosa, 12.5 µg/mL (≈ 38 µM); against Staphylococcus aureus, 50 µg/mL (≈ 152 µM); in the data set with Escherichia coli, 25 µg/mL (≈ 75.9 µM).

In the case of `COc1ccccc1Cc1nnc(Cn2c([N+](=O)[O-])cnc2C)o1`, the MIC worked out at 25 µg/mL (≈ 75.9 µM) in the data set on Bacillus subtilis, 12.5 µg/mL (≈ 38 µM) in the data set with Pseudomonas aeruginosa, 25 µg/mL (≈ 75.9 µM) against Staphylococcus aureus and 50 µg/mL (≈ 152 µM) in the data set on Escherichia coli.

With `Cc1ccccc1Cc1nnc(Cn2c([N+](=O)[O-])cnc2C)o1`, the MIC was determined as 50 µg/mL (≈ 160 µM) against Bacillus subtilis, 25 µg/mL (≈ 79.8 µM) in the data set on Pseudomonas aeruginosa, 25 µg/mL (≈ 79.8 µM) against Staphylococcus aureus and 12.5 µg/mL (≈ 39.9 µM) against Escherichia coli.

Turning to `NC[C@H]1O[C@H](O[C@H]2[C@H](O)[C@@H](O[C@H]3O[C@H](CO)[C@@H](O)[C@H](N)[C@H]3O)[C@H](N)C[C@@H]2N)[C@H](O)[C@@H](O)[C@@H]1O` [KANAMYCIN], the MIC came out at 1.56 µg/mL (≈ 3.22 µM) against Bacillus subtilis, 3.13 µg/mL (≈ 6.46 µM) against Pseudomonas aeruginosa, 1.56 µg/mL (≈ 3.22 µM) against Staphylococcus aureus and 3.13 µg/mL (≈ 6.46 µM) in the data set on Escherichia coli.

Source of the values: ChEMBL document CHEMBL2046408, “Design, synthesis and antimicrobial activities of nitroimidazole derivatives containing 1,3,4-oxadiazole scaffold as FabH inhibitors” (Bioorg Med Chem, 2012).
